Test results from PMC8547165 (Environmental science & technology, 2021).

How the values were obtained:
[1] = QAC levels in human blood; type: in vivo; conditions: human serum, n = 111; for Median concentration: non-detects = 1/2 MDL
[2] = Hepatic clearance in vitro-in vivo extrapolation; design: species or system human; conditions: IVIVE
Outline: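 Human liver microsomes (1 mg/mL) in 50 mM phosphate pH 7.4 with 3 mM MgCl2, 0.5 uM substrate, 0.5% DMSO, NADPH-generating system, 37 °C, triplicate, stopped at 0–3 h; depletion fitted mono-exponentially for CLin vitro. Unbound fraction from NSB-corrected serum ultrafiltration and 60-min blood/serum ratio. Scaled by 34 mg microsomal protein/g liver, hepatic blood flow 42.6 mL/h/g liver.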

Row | SMILES | Maximum concentration ([1]; before COVID-19 (2019)) | Minimum concentration ([1]; before COVID-19 (2019)) | Median concentration ([1]; before COVID-19 (2019)) | Maximum concentration ([1]; during COVID-19 (2020)) | Minimum concentration ([1]; during COVID-19 (2020)) | Median concentration ([1]; during COVID-19 (2020)) | Fold lower CLinvivo than C14- and C16-ATMACs [2]
1 | CCCCCCCC[N+](C)(C)Cc1ccccc1 [C8-BAC] | 0.196 ng/mL | <MDL | <MDL | 0.433 ng/mL | <MDL | 0.055 ng/mL | 
2 | CCCCCCCCCCCCCCCC[N+](C)(C)Cc1ccccc1 [C16-BAC] | 0.800 ng/mL | <MDL | 0.080 ng/mL | 16.4 ng/mL | <MDL | 0.346 ng/mL | 
3 | CCCCCCCCCC[N+](C)(C)Cc1ccccc1 [C10-BAC] | 0.166 ng/mL | <MDL | <MDL | 1.45 ng/mL | <MDL | <MDL | 
4 | CCCCCCCCCCCCCC[N+](C)(C)C [C14-ATMAC] | 1.86 ng/mL | <MDL | 0.667 ng/mL | 3.75 ng/mL | <MDL | 0.929 ng/mL | 
5 | CCCCCCCCCCCCCCCCCC[N+](C)(C)Cc1ccccc1 [C18-BAC] | 2.14 ng/mL | <MDL | <MDL | 1.41 ng/mL | <MDL | 0.180 ng/mL | 
6 | CCCCCCCC[N+](C)(C)CCCCCCCC [C8-DDAC] | 0.447 ng/mL | <MDL | <MDL | 0.219 ng/mL | <MDL | <MDL | 
7 | CCCCCCCCCCCCCCCC[N+](C)(C)C [C16-ATMAC] | 5.65 ng/mL | <MDL | <MDL | 3.53 ng/mL | <MDL | 0.966 ng/mL | 
8 | CCCCCCCCCCCC[N+](C)(C)C [C12-ATMAC] | 8.55 ng/mL | <MDL | 0.981 ng/mL | 6.84 ng/mL | <MDL | 0.612 ng/mL | 2-4 times
9 | CCCCCCCCCC[N+](C)(C)CCCCCCCCCC [C10-DDAC] | 0.206 ng/mL | <MDL | <MDL | 0.620 ng/mL | <MDL | 0.089 ng/mL | 
10 | CCCCCCCCCCCCCC[N+](C)(C)Cc1ccccc1 [C14-BAC] | 2.36 ng/mL | <MDL | 0.490 ng/mL | 40.1 ng/mL | <MDL | 1.14 ng/mL | 
11 | CCCCCCCCCCCC[N+](C)(C)Cc1ccccc1 [C12-BAC] | 1.40 ng/mL | <MDL | 0.289 ng/mL | 22.1 ng/mL | <MDL | 0.634 ng/mL | 
12 | CCCCCCCCCCCCCC[N+](C)(C)CCCCCCCCCCCCCC [C14-DDAC] | 0.522 ng/mL | <MDL | <MDL | 0.795 ng/mL | <MDL | <MDL | 
13 | CCCCCCCCCCCCCCCC[N+](C)(C)CCCCCCCCCCCCCCCC [C16-DDAC] | 0.142 ng/mL | <MDL | <MDL | 0.576 ng/mL | <MDL | <MDL | 
14 | CCCCCCCCCCCCCCCCCC[N+](C)(C)C [C18-ATMAC] | 0.171 ng/mL | <MDL | <MDL | 3.62 ng/mL | <MDL | <MDL | 
15 | CCCCCCCCCCCCCCCCCC[N+](C)(C)CCCCCCCCCCCCCCCCCC [C18-DDAC] | 5.77 ng/mL | <MDL | <MDL | 5.35 ng/mL | <MDL | <MDL | 
